The list is not random: actives were taken first. Their share in the collection is about 3.1%.
CHO parental Ca: counter-screen: ATP calcium response change in parental CHO cells. AID 463079. inhibition, % at 5.6 µM. parental CHO-K1, ATP-induced calcium, Fluo-8 fluorescence. hit rate 0.63% among 330,000;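 active = inhibition above that plate's mean sample inhibition plus 3 SD, cut at about 26% in these data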;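 note: 0% = ATP-challenged DMSO wells and 100% = DMSO wells without ATP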
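Test system: parental CHO cells; detection: calcium-sensitive Fluo-8 fluorescence; evaluation: percent inhibition of calcium signal; also added: ATP as calcium-mobilizing challenge; repeats: one well per compound; control set: ATP-challenged DMSO wells low, unchallenged DMSO wells high; compound: single nominal dose of 5.6 µM per compound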
GPR7 antagonist: human neuropeptides B/W receptor 1 antagonism | P48145 | GPR7-expressing cells, fluorescence antagonist assay | inhibition, % at 4.4 µM | hit rate 1.1% among 290,000; in the data active = inhibition above about 16%, passing the limit was not always enough;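 note: cells stimulated with the agonist NPW; 0% = agonist with vehicle and 100% = vehicle without agonist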
Target sequence (P48145 whole entry, looked up): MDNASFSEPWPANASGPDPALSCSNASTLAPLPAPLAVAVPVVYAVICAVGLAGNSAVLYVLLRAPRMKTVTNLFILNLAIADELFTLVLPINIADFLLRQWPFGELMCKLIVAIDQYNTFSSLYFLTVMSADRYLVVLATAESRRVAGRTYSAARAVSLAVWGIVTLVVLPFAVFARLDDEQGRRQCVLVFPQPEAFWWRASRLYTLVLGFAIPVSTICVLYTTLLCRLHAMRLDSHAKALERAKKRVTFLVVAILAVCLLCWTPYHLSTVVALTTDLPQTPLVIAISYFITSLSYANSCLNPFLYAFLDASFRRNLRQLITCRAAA
OX1R antag-1: blocks the human orexin 1 receptor. O43613. OX1R-expressing cells, FRET antagonist read-out. inhibition, % at 6.6 µM. hit rate 1.8% among 330,000. AID 485270; in the data active = inhibition mostly above about 38%, no sharp cut-off; inactive = mostly below about 40%;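 note: 0% = agonist challenge alone and 100% = reference antagonist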
GalR3 antag: antagonists of human GalR3; AID 651719; hit rate 0.44% among 360,000; HEK293 GalR3-CNG cAMP membrane potential fluorescence; galR3 body fused to GalR1 C-terminus; O60755; inhibition, % at 3 µM;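 active = inhibition above the screen-wide average plus 3 SD, cut at about 13% in these data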;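 note: forskolin and galanin both at EC90 stimulate the cells; cAMP rise reported by CNG channel membrane potential dye signal; 0% = forskolin plus galanin with DMSO and 100% = forskolin alone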
OX1R antag-2: antagonists of human orexin 1 receptor | hit rate 0.43% among 330,000 | inhibition, % at 5 µM | O43613 | CHO/OX1R cells, Fluo-8 calcium fluorescence, orexin A | AID 434989;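 active = inhibition above its plate's threshold, mean inhibition of all tested compounds on the plate plus 3 SD, cut at about 37% in these data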;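 note: 0% = orexin A challenge wells and 100% = SB-334867-A antagonist wells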
OX1R Fluo8 conf: OX1R (human) antagonism, confirmed. shares compounds with OX1R antag-2. CHO/OX1R cells, orexin A calcium Fluo-8 fluorescence. inhibition, % at 5 µM. hit rate 38% among 1,100. AID 492963; in the data active = inhibition above about 29%;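 note: 0% = agonist challenge alone and 100% = reference antagonist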
CHO Ca triplic: signal in parental CHO cells, OX1R antagonist counter-screen. shares compounds with OX1R antag-2. parental CHO-K1, ATP-induced calcium, Fluo-8 fluorescence. inhibition, % at 5.6 µM. hit rate 9.3% among 1,100. AID 492965;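 active = inhibition above a per-plate limit, the mean inhibition of that plate's test compounds plus 3 SD, cut at about 25% in these data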;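 note: 0% = ATP challenge with DMSO and 100% = DMSO without ATP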
OX1R HTRF confirm: OX1R (human) antagonism, HTRF confirmed. shares compounds with OX1R antag-1. OX1R-expressing cells, HTRF antagonist assay. inhibition, % at 6.6 µM. hit rate 49% among 1,800; in the data active = inhibition above about 55%;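 note: CHO cells expressing OX1R stimulated with orexin A at about EC80; 0% = agonist challenge alone and 100% = reference antagonist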
CHO-K1 HTRF cnt: counter-screen: parental CHO-K1 HTRF response | shares compounds with OX1R antag-1 | parental CHO-K1 cells, HTRF counterscreen | inhibition, % at 6.6 µM | hit rate 48% among 1,800 | AID 493232; in the data active = inhibition above about 17%;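 note: 0% = agonist challenge with vehicle and 100% = vehicle alone without agonist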
An asterisk follows results filed as active; / = no result shown.

SMILES	CHO parental Ca	GPR7 antagonist	OX1R antag-1	GalR3 antag	OX1R antag-2	OX1R Fluo8 conf	CHO Ca triplic	OX1R HTRF confirm	CHO-K1 HTRF cnt
COc1ccc(-c2cn3c(C)c(C(=O)Nc4cccc(NC(C)=O)c4)sc3n2)cc1	15	-7	24	-1	30	12	-2	/	/
COc1ccc(NC(=O)c2cc3c([nH]c4ccccc43)c(C)n2)cc1	3	-5	96*	-4	26	7	-1	24	11
O=C(Nc1cccc(F)c1)C1CCCN1S(=O)(=O)c1cccc2cccnc12 (centres undefined)	-5	-9	71*	-4	27	31*	-5	89*	2
CN(C)c1ccc(NC(=S)c2ccc3ccccc3n2)cc1	0	10	93*	3	58*	29	14	85*	9
O=C(CCC(=O)NC12CC3CC(CC(C3)C1)C2)NC1CCCCC1	-10	-1	-7	-8	-6	/	/	/	/
O=C1C2C3C=CC(C2C(=O)N1c1cccc(O)c1)C1C2C(=O)N(c4cccc(O)c4)C(=O)C2C31 (centres undefined)	-3	-1	0	-7	-16	/	/	/	/
CSc1cccc(NC(=O)C2CCCN2S(=O)(=O)c2ccc(Br)s2)c1 (centres undefined)	-7	-5	89*	-5	98*	93*	-16	91*	-1
O=C(Cn1ccc(NC(=O)OCc2ccccc2)nc1=O)NCc1nc2ccccc2[nH]1	-1	/	-3	1	1	/	/	/	/
Cc1cccc(N2CCN(C(=O)C3CCN(c4ncnc5c4nc4n5CCCCC4)CC3)CC2C)c1 (centres undefined)	3	0	13	-9	37	1	-7	/	/
CC(C)(C)NC(=O)C(Cc1ccccc1)NS(=O)(=O)c1cccc2nsnc12 (centres undefined)	-17	-14	116*	-4	36	19	-9	80*	17*
Cc1ccc([C@@H]2CC=C(C(=O)O)[C@H](c3cccc(Cl)c3)N2S(=O)(=O)c2ccccc2C)cc1	2	/	86*	-6	81*	48*	-1	89*	4
COc1ccc(OC)c(N/C(C)=C/C(=O)c2ccncc2)c1	-17	-2	16	-10	-40	/	/	/	/
CCOc1ccccc1-c1nc(-c2ccc(NC(=O)c3ccc(Br)o3)cc2)no1	-4	-15	69*	1	35	17	-3	79*	18*
CCN(CC)c1ccc(-c2sc(Nc3ccccc3)n[n+]2-c2ccc(F)cc2)cc1	-11	6	15	4	-11	/	/	/	/
Cc1ccc(C)c(NS(=O)(=O)c2cc(C(=O)NCCSC3CCCCC3)ccc2C)c1	-9	-15	17	9	51*	-1	-15	/	/
CC(CSc1nc2ccccc2s1)Cn1c(N2CCCC2)nc2c1c(=O)[nH]c(=O)n2C (centres undefined)	-19	-1	94*	0	61*	35*	-18	87*	-2
COc1ccc(NC(=O)CSCc2ccc(C#N)cc2)c(OC)c1	-6	1	38	-8	-4	/	/	/	/
CN(Cc1ccccc1)C(=O)CSc1nnc(-c2ccco2)n1-c1ccccc1	-9	-9	41*	-9	38	10	-18	44	7
COc1cc(Cl)c(C)cc1Nc1ncccn1	-2	-9	82*	-9	25	24	-4	74*	8
CN(CC(=O)Nc1ccc(Cl)c(C(F)(F)F)c1)C(=O)Cc1ccsc1	11	/	50*	2	28	-3	-19	29	-23
COc1ccc(C)cc1NC(=O)C1CCCN(S(=O)(=O)c2cccc3cccnc23)C1 (centres undefined)	-10	-9	79*	/	32	25	-12	80*	3
O=C(Nc1ccccc1SC(=O)c1ccccc1)c1ccccc1	/	/	/	-5	/	/	/	/	/
CCC(NC(=O)c1cc(COc2cc(C)c(Cl)c(C)c2)on1)c1ccncc1 (centres undefined)	17	17	17	-3	42*	27	7	/	/
CC(C)c1cccc(OCCN2CCCC2)c1	-16	-14	11	1	-6	/	/	/	/
